# Data as given in ChEMBL document CHEMBL3997768, “The synthesis and antistaphylococcal activity of dehydroabietic acid derivatives: modifications at C12 and C7” (2017).
# The source made the active and inactive calls. The rule behind the calls is not given here.
# Columns and labels:
# Type in all cases: functional
# Staphylococcus aureus [1] = assay: Antibacterial activity against Staphylococcus aureus Newman after 18 hrs by two fold serial dilution method
# How it was run: (§1)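 Strains were grown overnight at 37 °C in TSB without antibiotic, diluted 1000-fold, and grown 2–3 h to A600 0.6. They were then diluted 1:400 in fresh TSB. Compounds in DMSO were two-fold serially diluted to a final 0.39–50 and mixed with an equal volume of bacteria. A600 was read after 18 h. MIC is the lowest concentration inhibiting growth. Triplicate; vancomycin and tetracycline were positive controls.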
# Staphylococcus aureus [2] = assay: Antibacterial activity against aminoglycosides/tetracycline-resistant Staphylococcus aureus NRS-1 after 18 hrs by two fold serial dilution method; settings: NRS-1, 18 h
# How it was run: (§2)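 Strains grown overnight at 37 °C in TSB without antibiotic. Cultures were diluted 1000-fold, grown at 37 °C for 2–3 h to A600 0.6, then diluted 1:400 in fresh TSB. Equal volumes of bacteria and two-fold serial DMSO dilutions (final 0.39–50) were mixed. A600 was read after 18 h. MIC was the lowest concentration inhibiting growth. Run in triplicate, with vancomycin and tetracycline controls.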
# Staphylococcus aureus [3] = assay: Antibacterial activity against erythromycin-resistant Staphylococcus aureus NRS-70 after 18 hrs by two fold serial dilution method; settings: NRS-70, 18 h; how it was run: as §2
# Staphylococcus aureus [4] = assay: Antibacterial activity against oxacillin/tetracycline-resistant Staphylococcus aureus NRS-100 after 18 hrs by two fold serial dilution method; settings: NRS-100, 18 h; how it was run: as §2
# Staphylococcus aureus [5] = assay: Antibacterial activity against gentamicin-resistant Staphylococcus aureus NRS-108 after 18 hrs by two fold serial dilution method; settings: NRS-108, 18 h; how it was run: as §2
# Staphylococcus aureus [6] = assay: Antibacterial activity against linezolid-resistant Staphylococcus aureus NRS-271 containing phage type E-MRSA after 18 hrs by two fold serial dilution method; settings: NRS-271, 18 h; how it was run: as §2
# Escherichia coli = assay: Antibacterial activity against Escherichia coli AB1157 at 50 ug/ml after 18 hrs by two fold serial dilution method; how it was run: as §1
SMILES,MIC (Staphylococcus aureus [1]),MIC (Staphylococcus aureus [2]),MIC (Staphylococcus aureus [3]),MIC (Staphylococcus aureus [4]),MIC (Staphylococcus aureus [5]),MIC (Staphylococcus aureus [6]),Activity (Escherichia coli)
CC(C)c1cc2c(cc1Br)[C@@]1(C)CCC[C@@](C)(C(=O)O)[C@@H]1C/C2=N\OCCCNC(=O)Cc1cccc(C(F)(F)F)c1,1.92 to 3.84 µM,> 19.2 µM,1.92 to 2.39 µM,3.84 to 4.8 µM,2.39 to 3.84 µM,2.39 to 3.84 µM,inactive
CC(C)c1cc2c(cc1Br)[C@@]1(C)CCC[C@@](C)(C(=O)O)[C@@H]1C/C2=N\OCCCNC(=O)c1cc2ccccc2s1,4 µM,> 40 µM,> 40 µM,> 40 µM,> 40 µM,> 40 µM,inactive
CC(C)c1cc2c(cc1Br)[C@@]1(C)CCC[C@@](C)(C(=O)O)[C@@H]1C/C2=N\OCCCNC(=O)Cc1ccc(C(F)(F)F)cc1,3.84 µM,> 19.2 µM,2.39 to 3.84 µM,4.8 to 9.59 µM,2.39 to 3.84 µM,4.8 to 9.59 µM,inactive
CC(C)c1cc2c(cc1Br)[C@@]1(C)CCC[C@@](C)(C(=O)O)[C@@H]1C/C2=N\OCCCNC(=O)c1ccc[nH]1,4.48 µM,5.6 µM,2.79 to 4.48 µM,2.79 to 4.48 µM,2.79 to 4.48 µM,2.79 to 4.48 µM,inactive
CC(C)c1cc2c(cc1Br)[C@@]1(C)CCC[C@@](C)(C(=O)O)[C@@H]1C/C2=N\OCCNC(=O)c1cccc(C(F)(F)F)c1,4.01 µM,5.02 µM,2.5 to 4.01 µM,5.02 µM,2.5 to 4.01 µM,2.5 to 4.01 µM,inactive
CC(C)c1cc2c(cc1Br)[C@@]1(C)CCC[C@@](C)(C(=O)O)[C@@H]1C/C2=N\OCCCNC(=O)c1ccc(Cl)s1,2.05 to 4.1 µM,10.2 to 20.5 µM,2.56 to 4.1 µM,5.13 µM,2.56 to 4.1 µM,2.56 to 4.1 µM,inactive
CC(C)c1cc2c(cc1Br)[C@@]1(C)CCC[C@@](C)(C(=O)O)[C@@H]1C/C2=N\OCCNC(=O)c1cc2ccccc2s1,2.04 to 4.09 µM,4.09 to 5.12 µM,2.04 to 4.09 µM,2.55 to 4.09 µM,2.55 to 4.09 µM,2.05 to 2.55 µM,inactive
CC(C)c1cc2c(cc1Br)[C@@]1(C)CCC[C@@](C)(C(=O)O)[C@@H]1C/C2=N\OCCCNC(=O)c1ccc(Br)s1,1.91 to 3.82 µM,> 19.1 µM,2.38 to 3.82 µM,4.78 µM,2.38 to 3.82 µM,2.38 to 3.82 µM,inactive
CC(C)c1cc2c(cc1Br)[C@@]1(C)CCC[C@@](C)(C(=O)O)[C@@H]1C/C2=N\OCCCNC(=O)c1cccc(C(F)(F)F)c1,1.96 to 3.92 µM,> 19.6 µM,4.91 µM,4.91 µM,3.92 to 4.91 µM,3.92 to 4.91 µM,inactive
CC(C)c1cc2c(cc1Br)[C@@]1(C)CCC[C@@](C)(C(=O)O)[C@@H]1C/C2=N\OCCNC(=O)c1ccc(Cl)s1,4.19 µM,5.25 to 10.5 µM,2.62 to 4.19 µM,4.19 µM,2.62 to 4.19 µM,1.56 to 2.5 µM,inactive
